From ChEMBL document CHEMBL1765029, “Synthesis and biological evaluation of estradiol linked pyrrolo[2,1-c][1,4]benzodiazepine (PBD) conjugates as potential anticancer agents” (2011)
Calls of active or inactive are those of the source. No cut-off for these calls is given here.

Legend:
[1] = test system: MCF7; experiment: Cytotoxicity against human MCF7 cells by sulforhodamine B method; assay type: functional
[2] = test system: MCF7; experiment: Cell cycle arrest in human MCF7 cells assessed as accumulation at G1 phase using propidium iodide staining at 4 uM after 24 hrs by flow cytometry; assay type: functional
In short: (§1)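 MCF-7 cells (5 × 10⁵ per 60 mm dish) grown 24 h, then exposed to 4 µM compound for a further 24 h; DMSO-treated control. Cells trypsinised, fixed in ice-cold 70% ethanol at 4 °C for 30 min, RNase-treated (1 mg/mL, 37 °C, 30 min), stained with propidium iodide/citrate/Triton X-100. DNA content read on 20,000 events by flow cytometry; percent cells per phase reported.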

[3] = test system: A2780; experiment: Cytotoxicity against human A2780 cells by sulforhodamine B method; assay type: functional
[4] = test system: COLO 205; experiment: Cytotoxicity against human COLO205 cells by sulforhodamine B method; assay type: functional
[5] = test system: MCF7; experiment: Reduction in Cdk1 protein level in human MCF7 cells at 4 uM after 24 hrs by Western blot analysis; assay type: functional, cell-based
In short: (§2)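 MCF-7 cells (5 × 10⁵ per 60 mm dish) grown 24 h, then treated at 4 µM for 24 h. Lysis in ice-cold RIPA buffer with protease/phosphatase inhibitors; protein measured by Bradford. Fifty µg per lane resolved on 12% SDS-PAGE and transferred to PVDF. Blocked 2 h, primary antibody overnight at 4 °C, chemiluminescent detection; β-actin as loading control.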

[6] = test system: PC-3; experiment: Cytotoxicity against human PC3 cells by sulforhodamine B method; assay type: functional
[7] = test system: KB; experiment: Cytotoxicity against human KB cells by sulforhodamine B method; assay type: functional
[8] = test system: MCF7; experiment: Cytotoxicity against human MCF7 cells at 4 uM after 24 hrs by MTT assay; assay type: functional, cell-based
In short: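 MCF-7 cells seeded at 10,000 per well, incubated overnight, then treated at 4 µM for 24 h; DMSO control. Medium replaced with MTT, 2 h at 37 °C. Formazan solubilised in extraction buffer, absorbance read at 570 nm, expressed as percent viability.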

[9] = test system: HOP-62; experiment: Cytotoxicity against human HOP62 cells by sulforhodamine B method; assay type: functional
[10] = Cytotoxicity against human Gurav cells by sulforhodamine B method; assay type: functional
[11] = test system: MCF7; experiment: Cell cycle arrest in human MCF7 cells assessed as accumulation at G2/M phase using propidium iodide staining at 4 uM after 24 hrs by flow cytometry; assay type: functional; in short: as §1
[12] = test system: SiHa; experiment: Cytotoxicity against human SiHa cells by sulforhodamine B method; assay type: functional
[13] = test system: A549; experiment: Cytotoxicity against human A549 cells by sulforhodamine B method; assay type: functional
[14] = test system: MCF7; experiment: Cell cycle arrest in human MCF7 cells assessed as accumulation at G0 phase using propidium iodide staining at 4 uM after 24 hrs by flow cytometry; assay type: functional; in short: as §1
[15] = test system: MCF7; experiment: Cell cycle arrest in human MCF7 cells assessed as accumulation at S phase using propidium iodide staining at 4 uM after 24 hrs by flow cytometry; assay type: functional; in short: as §1
[16] = Cytotoxicity against human DWD cells by sulforhodamine B method; assay type: functional
[17] = test system: MCF7; experiment: Induction of apoptosis in human MCF7 cells assessed as up-regulation of Bax gene at 4 uM after 24 hrs by Western blot analysis; assay type: functional, cell-based; in short: as §2
[18] = biological target: Tubulin (Homo sapiens) (UniProt P68371+Q9H4B7+P0DPH7+P68366+Q13509+Q71U36+P04350+Q3ZCM7+P07437+P68363+Q9BQE3+Q6PEY2+Q13885+Q9BVA1+Q9BUF5); experiment: Inhibition of tubulin polymerization in human MCF7 cells assessed as disruption of microtubule network at 4 uM after 24 hrs by DAPI based immunofluorescence assay; assay type: cell-based
In short: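 MCF-7 cells on glass coverslips incubated 24 h with or without 4 µM compound. Fixed in 4% paraformaldehyde/0.02% glutaraldehyde, permeabilised in −20 °C methanol, blocked 1 h in 1% BSA/PBS. Stained with mouse anti-tubulin primary and Cy3 anti-mouse IgG secondary, nuclei with DAPI. Confocal images scored for microtubule integrity; nocodazole as reference.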

[19] = test system: ZR-75-1; experiment: Cytotoxicity against human ZR-75-1 cells by sulforhodamine B method; assay type: functional
[20] = test system: MCF7; experiment: Induction of apoptosis in human MCF7 cells assessed as DNA fragmentation at 4 uM after 24 hrs by TUNEL assay relative to control; assay type: functional, cell-based
In short: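 MCF-7 cells treated at 4 µM for 24 h; untreated cells as control. Nuclear DNA fragmentation detected by TdT-mediated fluorescein-dUTP nick-end labelling (ApoAlert kit). Labelled cells imaged by confocal microscopy, green stain marking TUNEL-positive cells.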

[21] = test system: MCF7; experiment: Induction of apoptosis in human MCF7 cells assessed as activation of procaspase-7 at 4 uM after 24 hrs by Western blot analysis; assay type: functional, cell-based; in short: as §2
[22] = test system: MCF7; experiment: Induction of apoptosis in human MCF7 cells assessed up-regulation of p53 protein level at 4 uM after 24 hrs by Western blot analysis; assay type: functional, cell-based; in short: as §2
[23] = test system: MCF7; experiment: Induction of apoptosis in human MCF7 cells assessed up-regulation of p21 protein level at 4 uM after 24 hrs by Western blot analysis; assay type: functional, cell-based; in short: as §2
[24] = test system: MCF7; experiment: Down regulation of NF-kappa B p65 protein in human MCF7 cells at 4 uM after 24 hrs by Western blot analysis; assay type: functional, cell-based; in short: as §2
[25] = test system: MCF7; experiment: Down regulation of HDAC-1 protein in human MCF7 cells at 4 uM after 24 hrs by Western blot analysis; assay type: functional, cell-based; in short: as §2
[26] = test system: MCF7; experiment: Down regulation of HDAC-3 protein in human MCF7 cells at 4 uM after 24 hrs by Western blot analysis; assay type: functional, cell-based; in short: as §2

Row | SMILES | GI50 [1] [nM] | Activity [2] [%] | GI50 [3] [nM] | GI50 [4] [nM] | Activity [5] | GI50 [6] [nM] | GI50 [7] [nM] | Activity [8] | GI50 [9] [nM] | GI50 [10] [nM] | Activity [11] [%] | GI50 [12] [nM] | GI50 [13] [nM] | Activity [14] [%] | Activity [15] [%] | GI50 [16] [nM] | Activity [17] | inhibition [18] | GI50 [19] [nM] | Activity [20] | further results
1 | COc1cc2c(cc1O)N=C[C@@H]1CCCN1C2=O | 170 | 73.66 | 140 | 110 | Active | 200 | 170 | Active | 150 | 160 | 4.83 | 170 | 160 | 8.5 | 13 |  |  |  |  |  | 
2 | COc1cc2c(cc1OCc1cn(CCCCCOc3ccc4c(c3)CC[C@@H]3[C@@H]4CC[C@]4(C)[C@@H](O)CC[C@@H]34)nn1)N=C[C@@H]1C[C@@H](F)CN1C2=O | < 100 | 42.5 | < 100 | 120 |  | < 100 | < 100 | Active | 110 |  | 32.4 | 110 | < 100 | 0.82 | 25.8 | 120 | Active | Active | < 100 | Active | Activity [21]: Active; Activity [22]: Active; Activity [23]: Active
3 | COc1cc2c(cc1OCc1cn(CCCOc3ccc4c(c3)CC[C@@H]3[C@@H]4CC[C@]4(C)[C@@H](O)CC[C@@H]34)nn1)N=C[C@@H]1C[C@@H](F)CN1C2=O | < 100 | 30.76 | < 100 | 110 | Active | < 100 | < 100 | Active | < 100 | < 100 | 36.64 | < 100 | < 100 | 2 | 30.59 | < 100 | Active | Active | < 100 | Active | Activity [21]: Active; Activity [24]: Active; Activity [25]: Active; Activity [26]: Active; Activity [22]: Active; Activity [23]: Active
